ChEMBL document CHEMBL2380254, “Optimization of tocotrienols as antiproliferative and antimigratory leads” (Eur J Med Chem, 2013)

How the values were obtained:
Assay type in all cases: functional
KM12 = assay: Growth inhibition of human KM12 cells after 48 hrs by sulforhodamine B assay; conditions: KM12, 48 h
In short: (§1)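 NCI-60 screen: cells in RPMI 1640 with 5% FBS and 2 mM glutamine, 5000–40,000 cells/well, preincubated 24 h. Five concentrations (10-fold dilutions; 100 to 0.001 µM) applied for 48 h at 37 °C. TCA fixation, SRB stain, absorbance at 515 nm. Time-zero plates included; GI50 where 100×(T−T0)/(C−T0)=50.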

SW-620 = assay: Growth inhibition of human SW620 cells assessed as cell growth at 10 uM after 48 hrs by sulforhodamine B assay; conditions: SW-620, 48 h, read-out: Activity
In short: (§2)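 Single-dose NCI-60 test at 10 µM. Cells were grown in RPMI 1640 with 5% FBS and 2 mM L-glutamine, preincubated 24 h, with T0 plates TCA-fixed. Exposure was 48 h at 37 °C, 5% CO2. Cells were fixed with cold TCA (final 10%, 4 °C, 60 min), stained with SRB and read at 515 nm. Percent growth was taken relative to T0 and untreated control; negative values denote cell kill.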

UACC-62 = assay: Growth inhibition of human UACC62 cells after 48 hrs by sulforhodamine B assay; conditions: UACC-62, 48 h
In short: (§3)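 NCI-60 five-dose screen. Cells were grown in RPMI 1640 with 5% FBS and 2 mM L-glutamine, plated at 5000–40,000 cells/well and incubated 24 h before dosing, with T0 plates TCA-fixed. DMSO stocks were diluted to doses of […] and exposed 48 h at 37 °C, 5% CO2. Cells were fixed with cold TCA (final 10%, 60 min, 4 °C), stained with 0.4% SRB in 1% acetic acid for 10 min, solubilized in 10 mM trizma base and read at 515 nm. GI50 is where 100×(T−T0)/(C−T0)=50.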

M14 = assay: Growth inhibition of human M14 cells after 48 hrs by sulforhodamine B assay; conditions: M14, 48 h; in short: as §1
MDA-MB-435 = assay: Growth inhibition of human MDA-MB-435 cells after 48 hrs by sulforhodamine B assay; conditions: MDA-MB-435, 48 h
In short: (§4)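 NCI-60 panel cells grown in RPMI 1640 with 5% FBS and 2 mM L-glutamine, seeded at 5000–40,000 cells/well and preincubated 24 h. Five 10-fold dilutions (0.001–100 µM) from DMSO stocks were added for 48 h at 37 °C. Adherent cells were fixed with cold TCA (10% final) for 60 min at 4 °C, stained with 0.4% SRB, and read at 515 nm. GI50 was set where 100×(T−T0)/(C−T0)=50.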

TK-10 = assay: Growth inhibition of human TK10 cells assessed as cell growth at 10 uM after 48 hrs by sulforhodamine B assay; conditions: TK-10, 48 h, read-out: Activity; in short: as §2
MDA-MB-468 = assay: Growth inhibition of human MDA-MB-468 cells assessed as cell growth at 10 uM after 48 hrs by sulforhodamine B assay; conditions: MDA-MB-468, 48 h, read-out: Activity
In short: (§5)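 Single-dose NCI-60 screen: adherent cells in RPMI 1640 with 5% FBS were exposed to 10 µM for 48 h at 37 °C after a 24 h preincubation. They were fixed in situ with cold TCA (10% final), stained with 0.4% SRB in 1% acetic acid, solubilized in 10 mM Tris base, and read at 515 nm. Percent growth was taken relative to time-zero and control plates.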

MOLT-4 = assay: Growth inhibition of human MOLT4 cells after 48 hrs by sulforhodamine B assay; conditions: MOLT-4, 48 h
In short: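 NCI-60 suspension lines in RPMI 1640 with 5% FBS and 2 mM L-glutamine, preincubated 24 h. A five-concentration 10-fold series (0.001–100 µM) was given for 48 h at 37 °C. Settled cells were fixed with 80% TCA (16% final), stained with SRB, and read at 515 nm. GI50 was taken where 100×(T−T0)/(C−T0)=50, with T0 plates fixed at drug addition.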

OVCAR-5 = assay: Growth inhibition of human OVCAR5 cells assessed as cell growth at 10 uM after 48 hrs by sulforhodamine B assay; conditions: OVCAR-5, 48 h, read-out: Activity; in short: as §5
[1] = Growth inhibition of human NCI-ADR-RES cells after 48 hrs by sulforhodamine B assay; in short: as §4
IGROV-1 = assay: Growth inhibition of human IGROV1 cells after 48 hrs by sulforhodamine B assay; conditions: IGROV-1, 48 h; in short: as §1
[2] = Growth inhibition of human NCI-ADR-RES cells assessed as cell growth at 10 uM after 48 hrs by sulforhodamine B assay; conditions: read-out: Activity; in short: as §5
SK-MEL-2 = assay: Growth inhibition of human SK-MEL-2 cells after 48 hrs by sulforhodamine B assay; conditions: SK-MEL-2, 48 h; in short: as §4
[3] = Growth inhibition of human Hs 578T cells after 48 hrs by sulforhodamine B assay; in short: as §1
DU-145 = assay: Growth inhibition of human DU145 cells assessed as cell growth at 10 uM after 48 hrs by sulforhodamine B assay; conditions: DU-145, 48 h, read-out: Activity
In short: (§6)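 NCI-60 single-dose screen at 10 µM: cells in RPMI 1640 with 5% FBS, preincubated 24 h, then exposed 48 h at 37 °C. TCA fixation (16% final for suspension cells), SRB staining, absorbance 515 nm. Percent growth relative to time-zero and untreated control plates; negative values indicate cell kill.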

BT-549 = assay: Growth inhibition of human BT549 cells assessed as cell growth at 10 uM after 48 hrs by sulforhodamine B assay; conditions: BT-549, 48 h, read-out: Activity; in short: as §6
COLO 205 = assay: Growth inhibition of human COLO205 cells assessed as cell growth at 10 uM after 48 hrs by sulforhodamine B assay; conditions: COLO 205, 48 h, read-out: Activity; in short: as §6
HOP-92 = assay: Growth inhibition of human HOP92 cells assessed as cell growth at 10 uM after 48 hrs by sulforhodamine B assay; conditions: HOP-92, 48 h, read-out: Activity; in short: as §6
[4] = Growth inhibition of human EKVX cells assessed as cell growth at 10 uM after 48 hrs by sulforhodamine B assay; conditions: read-out: Activity; in short: as §6
ACHN = assay: Growth inhibition of human ACHN cells assessed as cell growth at 10 uM after 48 hrs by sulforhodamine B assay; conditions: read-out: Activity; in short: as §6
U-251 = assay: Growth inhibition of human U251 cells after 48 hrs by sulforhodamine B assay; conditions: U-251, 48 h; in short: as §3
UACC-257 = assay: Growth inhibition of human UACC257 cells after 48 hrs by sulforhodamine B assay; conditions: UACC-257, 48 h; in short: as §3
SK-OV-3 = assay: Growth inhibition of human SKOV3 cells after 48 hrs by sulforhodamine B assay; conditions: SK-OV-3, 48 h; in short: as §3
NCI-H460 = assay: Growth inhibition of human NCI-H460 cells after 48 hrs by sulforhodamine B assay; conditions: NCI-H460, 48 h; in short: as §4

SMILES: CC(C)=CCC/C(C)=C/CC/C(C)=C/CC[C@]1(C)CCc2c3c(cc(C)c2O1)OCN(C1CCN(Cc2ccccc2)CC1)C3
- GI50 (KM12): 0.699 µM
- growth at 10 µM (SW-620): 100%
- GI50 (UACC-62): 1.48 µM
- GI50 (M14): 1.89 µM
- GI50 (MDA-MB-435): 1.2 µM
- growth at 10 µM (TK-10): 82.5%
- growth at 10 µM (MDA-MB-468): 0.33%
- GI50 (MOLT-4): 0.237 µM
- growth at 10 µM (OVCAR-5): 79%
- GI50 [1]: 2.56 µM
- GI50 (IGROV-1): 1.56 µM
- growth at 10 µM [2]: 62.9%
- GI50 (SK-MEL-2): 2.3 µM
- GI50 [3]: 1.51 µM
- growth at 10 µM (DU-145): 65.3%
- growth at 10 µM (BT-549): 109%
- growth at 10 µM (COLO 205): -36.5%
- growth at 10 µM (HOP-92): 37.4%
- growth at 10 µM [4]: 78%
- growth at 10 µM (ACHN): 83.2%
- GI50 (U-251): 1.51 µM
- GI50 (UACC-257): 2.24 µM
- GI50 (SK-OV-3): 1.93 µM
- GI50 (NCI-H460): 0.618 µM
